Measured values from article PMC9290342 (Clinical Pharmacology in Drug Development, 2021).
Like-named read-outs stand apart in the source and are kept apart here.

Assays:
[1] = type: in vivo, human; conditions: for tmax, total methylprednisolone: median (minimum‐maximum)
Method in brief: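 Oral methylprednisolone tablets were given to healthy in-clinic volunteers, with serial whole-blood sampling over 24 h after dosing on study days 1 and 4. Plasma total methylprednisolone was quantified by validated LC–MS/MS. The PK population comprised subjects with at least 4 consecutive quantifiable concentrations. Parameters were summarized descriptively.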

[2] = Plasma pharmacokinetics of free methylprednisolone after oral methylprednisolone; type: in vivo, human; conditions: oral 32 mg daily; for tmax, free methylprednisolone: median (minimum‐maximum)
[3] = test system: steroidogenic concentration (CSG = 5 × ConcMPD + ConcCortisol); assay: Steroidogenic exposure; type: in vivo, human; conditions: oral methylprednisolone 32 mg daily
Method in brief: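 After oral methylprednisolone on days 1 and 4, plasma total and free methylprednisolone were measured over 24 h by LC–MS/MS, alongside serum total and plasma free cortisol. Steroidogenic concentration was CSG = 5 × methylprednisolone concentration + cortisol concentration. AUEC24SG was derived noncompartmentally from actual sampling times, in subjects belonging to both the PK and PD populations.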

[4] = Safety: adverse events, examinations, laboratory tests; type: in vivo, human; conditions: n = 16 subjects per study drug group
Method in brief: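 The safety population comprised every subject given ≥1 dose. Assessments throughout the study covered AEs, TEAEs (events after the first dose through study completion), serious TEAEs, physical examinations, vital signs, 12‑lead ECGs and clinical laboratory tests. Results were summarized descriptively.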

[5] = every 1 mg of methylprednisolone is equivalent to 5 mg of cortisol; cited from earlier work
[6] = oral 32 mg daily, plasma, day 1, mean (SD), n = 16
[7] = oral 32 mg daily, plasma, day 4, mean (SD), n = 14
[8] = plasma, day 1, mean (SD), n = 16

## C[C@H]1C[C@@H]2[C@H]([C@@H](O)C[C@@]3(C)[C@H]2CC[C@]3(O)C(=O)CO)[C@@]2(C)C=CC(=O)C=C12 [Methylprednisolone, methylprednisolone]
[1]; oral 32 mg daily, AUC0-24 on day 4 divided by AUC0-24 on day 1, mean
  RAUC0‐24 (accumulation ratio), total methylprednisolone: 0.9
[1]; oral 32 mg daily, after oral dosing
  time of mean peak plasma total methylprednisolone concentration (mean profile): around 2 hours
[1]; [6]
  AUC0‐inf, total methylprednisolone: n = 16 1030 (380) ng • h/mL
  AUC0‐last, total methylprednisolone: n = 16 1020 (381) ng • h/mL
  t½, total methylprednisolone: n = 16 2.2 (0.6) h
[1]; oral 32 mg daily, plasma, day 1, mean (SD), n = 16, listed as methylprednisolone
  t½, total methylprednisolone: 2.2 h
[1]; oral 32 mg daily, plasma, day 1, n = 16
  tmax, total methylprednisolone: n = 16 2.0 (2.0‐4.0) h
[1]; [7]
  AUC0‐last, total methylprednisolone: n = 14 919 (297) ng • h/mL
  t½, total methylprednisolone: n = 14 2.4 (0.7) h
[1]; oral 32 mg daily, plasma, day 4, mean (SD), n = 14, listed as methylprednisolone
  t½, total methylprednisolone: 2.4 h
[1]; oral 32 mg daily, plasma, day 4, n = 14
  tmax, total methylprednisolone: n = 14 2.0 (1.0‐4.0) h
[1]; oral methylprednisolone 32 mg daily, plasma, LC-MS/MS, day 4, mean (SD), n = 14
  Cmax, total methylprednisolone: n = 14 188.0 (40.0) ng/mL
[2]; after oral dosing
  time of mean peak plasma free methylprednisolone concentration (mean profile): 2 h
[2]; plasma, LC-MS/MS, day 4, mean (SD), n = 15
  Cmax, free methylprednisolone: n = 15 21.9 (5.4) ng/mL
[2]; [8]
  AUC0‐inf, free methylprednisolone: n = 16 106 (36) ng • h/mL
  AUC0‐last, free methylprednisolone: n = 16 104.0 (35.2) ng • h/mL
  t½, free methylprednisolone: n = 16 1.9 (0.5) h
[2]; plasma, day 1, mean (SD), n = 16, listed as methylprednisolone
  t½, free methylprednisolone: 1.9 h
[2]; plasma, day 1, n = 16
  tmax, free methylprednisolone: n = 16 2.0 (1.0‐4.0) h
[2]; plasma, day 4, mean (SD), n = 13
  t½, free methylprednisolone: n = 13 2.0 (0.5) h
[2]; plasma, day 4, mean (SD), n = 13, listed as methylprednisolone
  t½, free methylprednisolone: 2.0 h
[2]; plasma, day 4, mean (SD), n = 15
  AUC0‐last, free methylprednisolone: n = 15 89.5 (27.3) ng • h/mL
[2]; plasma, day 4, n = 15
  tmax, free methylprednisolone: n = 15 2.0 (1.0‐4.0) h
[3]; day 1, mean (SD 1770.0)
  plasma total AUEC24SG: 6480.0 ng·h/mL
[3]; day 4, mean (SD 136.0)
  plasma free AUEC24SG: 492.0 ng·h/mL
[3]; day 4, mean (SD 1330.0)
  plasma total AUEC24SG: 5440.0 ng·h/mL
[4]
  Any TESAE: 0 n (%)
  Subjects with any TEAE: 10 (62.5) n (%)
  TEAE: Contusion: 1 (6.3) n (%)
  TEAE: Dysuria: 0 n (%)
  TEAE: Headache: 2 (12.5) n (%)
  TEAE: Heart palpitations: 2 (12.5) n (%)
  TEAE: Injection site reaction: 0 n (%)
  TEAE: Insomnia: 0 n (%)
  TEAE: Somnolence: 0 n (%)
  TESAE: Pulmonary embolism: 0 n (%)
[4]; number of adverse events
  AEs: 17 n
[5]
  potency relative to cortisol (times more potent): 5 times
